Consider seven compounds from PMC4012894 (Journal of the American Chemical Society, 2014).

Test [1] concerns the target T1, PikCD50N-RhFRED (Streptomyces venezuelae, UniProt O87605, D50N).
T1 sequence (O87605 1-416 D50N): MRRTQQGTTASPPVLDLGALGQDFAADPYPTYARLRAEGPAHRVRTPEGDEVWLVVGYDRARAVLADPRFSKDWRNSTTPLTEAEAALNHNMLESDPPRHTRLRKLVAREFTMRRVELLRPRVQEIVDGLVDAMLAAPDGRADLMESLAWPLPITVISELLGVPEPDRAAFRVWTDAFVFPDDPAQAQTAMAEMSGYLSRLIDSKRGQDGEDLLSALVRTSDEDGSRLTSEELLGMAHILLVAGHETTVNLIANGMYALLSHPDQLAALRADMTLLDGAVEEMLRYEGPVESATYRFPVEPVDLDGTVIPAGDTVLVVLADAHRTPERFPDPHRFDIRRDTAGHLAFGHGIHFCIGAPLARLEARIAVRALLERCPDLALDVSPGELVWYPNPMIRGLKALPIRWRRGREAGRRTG
T1 sequence (Q8KU27 445-773 partner): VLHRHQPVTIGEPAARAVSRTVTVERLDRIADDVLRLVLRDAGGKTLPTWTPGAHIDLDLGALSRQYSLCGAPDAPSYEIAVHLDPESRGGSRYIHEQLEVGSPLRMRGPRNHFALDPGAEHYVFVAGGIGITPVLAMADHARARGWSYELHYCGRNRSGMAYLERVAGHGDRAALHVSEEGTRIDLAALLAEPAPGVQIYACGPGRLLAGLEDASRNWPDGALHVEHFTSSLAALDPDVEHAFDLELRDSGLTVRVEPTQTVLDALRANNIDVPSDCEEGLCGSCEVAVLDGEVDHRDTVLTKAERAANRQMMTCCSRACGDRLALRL
Kind of test: PikCD50N-RhFRED analytical-scale enzymatic reactions. It is filed as biochemical. Particulars: for hydroxylation by PikCD50N-RhFRED (result in words): 0.5 mol % enzyme (5 μM enzyme, 1 mM substrate); for preferred site of hydroxylation (regioselectivity in words): PikCD50N-RhFRED.

Another test relates to PikCD50N/H238A-RhFRED. Kind of test: Total turnover number. It is filed as biochemical. Particulars: PikCD50N/H238A-RhFRED double mutant. In outline: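 Double mutant made by adding H238A to the PikCD50N-RhFRED fusion, to probe the H238 H-bond to the anchoring-group carbonyl. TTN is expressed relative to moles of enzyme.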
Test [2] addresses T1, PikCD50N-RhFRED. Kind of test: Spectroscopic equilibrium substrate binding assay, PikCD50N-RhFRED.
A further test has as its target T2, PikCD50NH238A (Streptomyces venezuelae, UniProt O87605, D50N/H238A).
T2 sequence (O87605 1-416 D50N/H238A): T1 sequence (O87605 1-416 D50N)
T2 sequence (Q8KU27 445-773 partner): T1 sequence (Q8KU27 445-773 partner)
Kind of test: Spectroscopic equilibrium substrate binding assay, PikCD50NH238A mutant.

Structures are written as SMILES.

Turning to `CC[C@H]1OC(=O)[C@H](C)[C@@H](OC(=O)c2cccc(CN(C)C)c2)[C@@H](C)C[C@@H](C)C(=O)/C=C/[C@H]1C` [16b], at PikCD50N-RhFRED [1], the “hydroxylation by PikCD50N-RhFRED (result in words)” value (“hydroxylation by PikCD50N-RhFRED” for short) is given as “converted to monohydroxylated products” and the “preferred site of hydroxylation (regioselectivity in words)” value is listed as “highly regioselective allylic hydroxylation at C-10”. In addition, the “TTN D50NH238A” value in the test with PikCD50N/H238A-RhFRED stood at 922 ± 35.

What is called Kd is the equilibrium constant for the complex coming apart. Consider `CC[C@H]1OC(=O)[C@H](C)[C@@H](OC(=O)[C@H]2CCCN2C)[C@@H](C)C[C@@H](C)C(=O)/C=C/[C@H]1C` [12a], for which the “preferred site of hydroxylation (regioselectivity in words)” value at PikCD50N-RhFRED [1] was “preferential C-10 hydroxylation”. In addition, in the test on PikCD50N/H238A-RhFRED, the “TTN D50NH238A” value was determined as 542 ± 30. Further, the dissociation constant (Kd) on PikCD50N-RhFRED [2] is 47 ± 3 µM; on PikCD50NH238A, 19 ± 1.3 µM.

Take `CC[C@H]1OC(=O)[C@H](C)[C@@H](OC(=O)c2ccc(CN(C)C)cc2)[C@@H](C)C[C@@H](C)C(=O)/C=C/[C@H]1C` [16a]: on PikCD50N-RhFRED [1], the “hydroxylation by PikCD50N-RhFRED” value is reported as “converted to monohydroxylated products” and the “preferred site of hydroxylation (regioselectivity in words)” value is “highly regioselective allylic hydroxylation at C-10”. Besides, the “TTN D50NH238A” value in the test with PikCD50N/H238A-RhFRED was determined as 816 ± 33.

On to `CC[C@H]1OC(=O)[C@H](C)[C@@H](OC(=O)[C@@H]2CCCN2C)[C@@H](C)C[C@@H](C)C(=O)/C=C/[C@H]1C` [12b], for which, at PikCD50N-RhFRED [1], the “preferred site of hydroxylation (regioselectivity in words)” value is “preferential C-10 hydroxylation”. In addition, the “TTN D50NH238A” value in the test on PikCD50N/H238A-RhFRED is listed as 538 ± 20. Moreover, the values for the Kd at PikCD50N-RhFRED [2] and at PikCD50NH238A were 28 ± 5.4 µM and 21 ± 0.7 µM, respectively.

For `CC[C@H]1OC(=O)[C@H](C)[C@@H](OC(=O)CCN(C)C)[C@@H](C)C[C@@H](C)C(=O)/C=C/[C@H]1C` [8b], in the test with PikCD50N/H238A-RhFRED, the “TTN D50NH238A” value was found to be 870 ± 38. Besides, the Kd on PikCD50N-RhFRED [2] came out at 81 ± 15 µM; on PikCD50NH238A, 161 ± 25 µM.

For `CC[C@H]1OC(=O)[C@H](C)[C@@H](OC(=O)c2ccccc2CN(C)C)[C@@H](C)C[C@@H](C)C(=O)/C=C/[C@H]1C` [compound 14], on PikCD50N-RhFRED [1], the “hydroxylation by PikCD50N-RhFRED” value is “converted to monohydroxylated products” and the “preferred site of hydroxylation (regioselectivity in words)” value is listed as “favor C-12 hydroxylation”. The “TTN D50NH238A” value in the test on PikCD50N/H238A-RhFRED was 491 ± 26.

Consider `CC[C@H]1OC(=O)[C@H](C)[C@@H](OC(=O)CCCN(C)C)[C@@H](C)C[C@@H](C)C(=O)/C=C/[C@H]1C` [compound 10], for which the “TTN D50NH238A” value with PikCD50N/H238A-RhFRED was found to be 853 ± 38. Besides, the Kd was 123 ± 14 µM on PikCD50N-RhFRED [2] and 168 ± 19 µM at PikCD50NH238A.
